The test system of assay [1] is HeLa. Nature of the assay: Estrogenic activity in human HeLa cells assessed as Bcl-xL gene transcriptional activity at 10 nM after 24 hrs by RT-PCR relative to 17-beta-estradiol. Type of assay: functional. A digest of the protocol: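 HeLa cells grown in DMEM with 5% FBS (37 °C, 5% CO2, 24 h), then moved to phenol red-free DMEM with 5% charcoal-stripped FBS for 24 h. Exposed to 10^-8 M compound (final) for 24 h. Controls: 10^-8 M 17β-estradiol, 0.01% DMSO. Total RNA extracted, reverse transcribed. Bcl-xL PCR: 28 cycles (94 °C 30 s, 60 °C 30 s, 72 °C 30 s), same profile as HPRT.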

Assay [2] concerns HeLa. Kind of assay: Estrogenic activity in human HeLa cells assessed as ERbeta gene transcriptional activity at 10 nM after 24 hrs by RT-PCR relative to 17-beta-estradiol. Type of assay: functional. A digest of the protocol:
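Steroid-depleted HeLa cells (24 h in phenol red-free DMEM, 5% charcoal-stripped FBS) treated 24 h with compound at 10^-8 M final. 17β-Estradiol at 10^-8 M was the positive control and 0.01% DMSO the negative. RNA isolated and converted to cDNA. ERβ PCR: 32 cycles (94 °C 30 s, 56 °C 30 s, 72 °C 30 s), final extension 7 min.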

Turning to `O=C(/C=C/c1ccc(O)cc1)CCCCc1ccccc1`, the Activity with HeLa [1] worked out at 74.41%; in the assay with HeLa [2], 70.33%.
The corresponding values for `O=C(/C=C/C=C/c1ccccc1)CCc1ccc(O)cc1` are 74.54% and 87.75%.
On the same counts, the results for `Oc1ccc(CC[C@@H](O)CC/C=C/c2ccccc2)cc1` are 57.73% and 52.5%.
The corresponding values for `Oc1ccc(CC[C@@H](O)CC/C=C/c2ccccc2)cc1O` are 45.98% and 51.5%.
On to `CO[C@@H](CC/C=C/c1ccccc1)CCc1ccccc1`, for which the Activity with HeLa [1] is listed as 72.5%; in the assay on HeLa [2] it was 74.97%.
On to `CC(=O)O[C@@H](/C=C/C=C/c1ccccc1)CCc1ccccc1`, for which the Activity in the assay on HeLa [1] is 47.96%; in the assay with HeLa [2], 58.36%.
The corresponding values for `CC(=O)Oc1ccc(CCC(=O)CC/C=C/c2ccccc2)cc1` are 75.3% and 84%.
On the same counts, the results for `CC(=O)Oc1ccc(CCC(=O)/C=C/C=C/c2ccccc2)cc1` are 49.82% and 68.45%.
On the same counts, the results for `COc1ccc(CCC(=O)CC/C=C/c2ccccc2)cc1` are 71.4% and 58.51%.
As for `COc1ccc(CCC(=O)/C=C/C=C/c2ccccc2)cc1`, the Activity with HeLa [1] was found to be 76.77%; in the assay with HeLa [2], 72%.
As for `C(=C\C=C\c1ccccc1)/C=C/Cc1ccccc1`, the Activity with HeLa [1] is given as 77.5%; in the assay on HeLa [2] it was 76.46%.
Consider `O[C@@H](CC/C=C/c1ccccc1)CCc1ccccc1`, for which the Activity with HeLa [1] is reported as 52.85%; in the assay on HeLa [2] it was 42.48%.
Consider `O=C(/C=C/C=C/c1ccccc1)CCc1ccccc1`, for which the figures for the Activity in the assay with HeLa [1] and in the assay with HeLa [2] were 43.97% and 33.72%, respectively.
On the same counts, the results for `O[C@@H](/C=C/C=C/c1ccccc1)CCc1ccccc1` are 62.51% and 75.42%.
For `O=C(CC/C=C/c1ccccc1)CCc1ccc(O)cc1`, the Activity with HeLa [1] amounted to 78.51%; in the assay on HeLa [2] it was 90.56%.
On the same counts, the results for `O[C@@H](CCCCc1ccccc1)CCc1ccccc1` are 40% and 37.03%.
Take `O=C(CCCCc1ccccc1)CCc1ccccc1`: the Activity in the assay on HeLa [1] came to 42.18%; in the assay with HeLa [2] it was 57.5%.
The corresponding values for `O=C(CC/C=C/c1ccccc1)CCc1ccccc1` are 74.3% and 85.45%.
On the same counts, the results for `O=C(/C=C/CCc1ccccc1)CCc1ccc(O)cc1` are 47.08% and 50.86%.
`CC(=O)O[C@@H](CCCCc1ccccc1)CCc1ccccc1`: the values for the Activity in the assay on HeLa [1] and in the assay with HeLa [2] were 55% and 58.97%, respectively.
On the same counts, the results for `CC(=O)O[C@@H](CC/C=C/c1ccccc1)CCc1ccccc1` are 71.06% and 75.5%.
The corresponding values for `O=c1c(-c2ccc(O)cc2)coc2cc(O)cc(O)c12` [GENISTEIN] are 72.85% and 75.51%.

The values above are taken from ChEMBL document CHEMBL1158160, “Diarylheptanoids, new phytoestrogens from the rhizomes of Curcuma comosa: Isolation, chemical modification and estrogenic activity evaluation” (2008).
